E-selectin induc – E-selectin induction on HUVECs | P16581 | HUVEC E-selectin immunofluorescence imaging; normalized: neutral wells 0, TNF-alpha wells 100 | activation, % at 7.58 µM | hit rate 0.37% among 260,000 | AID 686992;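 active means mean E-selectin-positive cell signal at least 10% of the positive control, reached in at least 60% of replicates, without over 20% cell loss; inconclusive means no rule given, readout overlaps actives, possibly toxicity-flagged; inactive means the rest, including those meeting only one limit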
Target sequence (P16581 whole entry, looked up): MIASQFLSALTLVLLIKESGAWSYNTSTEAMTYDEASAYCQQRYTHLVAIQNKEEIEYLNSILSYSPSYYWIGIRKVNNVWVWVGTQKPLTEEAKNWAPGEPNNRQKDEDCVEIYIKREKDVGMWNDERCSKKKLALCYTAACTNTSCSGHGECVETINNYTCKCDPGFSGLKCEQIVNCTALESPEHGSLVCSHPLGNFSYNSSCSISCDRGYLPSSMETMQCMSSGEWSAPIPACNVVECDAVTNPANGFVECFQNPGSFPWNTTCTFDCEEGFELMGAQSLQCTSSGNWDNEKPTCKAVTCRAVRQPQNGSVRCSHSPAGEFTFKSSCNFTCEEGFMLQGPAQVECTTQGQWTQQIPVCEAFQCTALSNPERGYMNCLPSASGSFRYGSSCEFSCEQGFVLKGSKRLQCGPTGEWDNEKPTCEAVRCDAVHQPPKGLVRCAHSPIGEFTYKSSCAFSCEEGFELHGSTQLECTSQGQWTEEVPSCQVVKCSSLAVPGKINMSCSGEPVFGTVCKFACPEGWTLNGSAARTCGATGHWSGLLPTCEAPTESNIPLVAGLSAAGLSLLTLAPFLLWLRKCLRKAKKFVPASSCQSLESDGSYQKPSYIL
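Assay system: HUVEC primary endothelial cells. Input: 3,000 HUVEC seeded per well. Doses: one compound dose added by pin transfer. Read-out basis: % PE-positive cells. Benchmarks: TNF-alpha high, DMSO low. Detection: immunofluorescence imaging. Buffer or medium: EGM-2, gelatin.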
miR122 inh – inhibitors of miR-122 in Huh7 cells | Huh7 miR-122 Renilla luciferase sensor, 48 h; neutral wells = 0, positive control = 100 | AID 602342 | activation (reporter increase), % at 12.5 µM | hit rate 0.3% among 340,000;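 active means mean replicate activation score at least 90 and every replicate individually at or above 90; inconclusive means only one of the two criteria met; inactive means neither criterion met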;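 further: higher luciferase means less miR-122 activity so hits act as miR-122 inhibitors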
rRNA inh HTS – selective bacterial rRNA inhibition in E. coli; hit rate 1.6% among 350,000; AID 720706; GFP signal change (wild-type ribosome), % (test concentration not listed); E. coli WT GFP vs humanized-ribosome RFP mutants, fluorescence, 24 h; stronger effect = lower value; DMSO median 0, no signal -100;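 active means significant combined selectivity score with lowered wild-type GFP, culture density cut under 30%, mutant RFP and density less affected; inactive means any of these conditions unmet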
DENV2 CPE – inhibitors of DENV2 cytopathic effect; CPE inhibition, % at 9.99 µM; DENV2-infected cells, cytopathic effect rescue, plate reader; hit rate 1.7% among 350,000; AID 651640; in the data active means CPE inhibition above about 20%, passing the limit was not always enough; inconclusive means no clear call, values can overlap the other calls; tested in BHK-21 cells
Cneo AK release – causes C. neoformans cell lysis. adenylate kinase release luminescence, 4 h; normalised: neutral wells 0, clomiphene wells 100. lysis activity, % at 15 µM. hit rate 0.2% among 360,000. AID 651654;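 active means mean lysis activity across replicates of at least 80%, whatever share of replicates individually reach that level; inactive means mean lysis activity below 80%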
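Material – log-phase Cryptococcus neoformans yeast cells · Input – 5 × 10^6 yeast cells/mL · Medium – fresh YPD growth medium · Doses – single compound concentration per well · Timing – static 4 h at 37 °C with compound, 1 h detection · Detection – adenylate kinase release luminescence · Read-out – signal increase indicating cell lysis · Control set – Clomiphene as positive lysis control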
Hits are given with their value; n = inactive; u = inconclusive; x = no result shown; [ ] = another dose, or the depositor's remark. An excerpt weighted towards active compounds, which were near 3.1% of everything screened.

SMILES | E-selectin induc | miR122 inh | rRNA inh HTS | DENV2 CPE | Cneo AK release
COc1ccccc1/C=C\C(=O)NCC(=O)N/N=C/c1ccc(O)cc1O | n | n | -28.6 | n | n
CO[C@H]1CN(C)C(=O)c2ccc(NC(C)=O)cc2OC[C@H](C)N(C(=O)c2ccccc2F)C[C@@H]1C | n | n | n | x | n
CCC(C)Nc1nc(N)c([N+](=O)[O-])c(NCCO)n1 (stereo not drawn) | x | x | n | 94 | x
O=C(Nc1ccncc1)Nc1cc(Cl)ccc1Cl | n | n | n | n | n
CCOC(=O)c1sc(-c2ccc(Cl)cc2Cl)nc1O | x | x | -29 | n | x
Cc1ccccc1NC(=O)Nc1ccc2c(c1)C(=O)N(C)[C@@H]1CC[C@@H](CC(=O)NCC3CC3)O[C@H]1CO2 | n | n | n | n | n
COc1ccc2c3c([nH]c2c1)[C@H](CO)N(C(=O)c1cccnc1)CC31CCN(C(=O)Nc2cccc(F)c2)CC1 | n | x | n | n | x
CCCc1c(C(=O)Nc2cc(C(C)(C)C)on2)cnn1-c1ccccc1 | n | n | n | 29 | x
Cc1noc(C)c1NC(=O)Nc1ccc2c(c1)CC(=O)N([C@H](C)CO)C[C@H](C)[C@H](CN(C)C(=O)Nc1ccccc1)O2 | n | n | n | 20.2 | n
CN1C(=O)c2cc(NC(=O)NCc3ccccc3)ccc2OC[C@@H]2O[C@H](CC(=O)NCC3CCCCC3)CC[C@@H]21 | n | 173[16.7 µM] | n | x | n
O=C(Nc1ccc2c(c1)[C@@H]1C[C@H](CC(=O)N3CCc4ccccc4C3)O[C@H](CO)[C@@H]1O2)C1CCC1 | n | n | n | u | n
Cc1cccc2c1NC(=O)C2=Nc1ccc(Cl)cc1 | x | n | -19 | n | n
CCCC#Cc1ccc2c(c1)O[C@H](CN(C)C(C)=O)[C@H](C)CN([C@@H](C)CO)S2(=O)=O | 123 | n | n | n | n
CCOc1ccccc1NC(=O)Cn1c(-c2ccc(Cl)cc2)noc1=O | n | x | n | n | n
COc1cc(OC)c2c(c1)OC(c1ccc(OC)c(OC)c1)C(O)C2=O (stereo not drawn) | x | n | n | 32.3 | n
C[C@@H]1CN([C@@H](C)CO)C(=O)c2cc(NC(=O)C3CCCCC3)ccc2O[C@@H]1CN(C)C(=O)Nc1ccc2c(c1)OCO2 | n | n | n | n | n
Cc1ccc(-n2c(-c3cccs3)nc3nc4ccccc4nc32)cc1 | n | x | n | n | x
COc1ccccc1CNC(=O)C[C@@H]1C[C@H]2c3cc(N(C)C)ccc3O[C@H]2[C@@H](CO)O1 | n | n | n | 47 | n
COc1ccc(CN(C)C[C@@H]2Oc3ccc(NC(=O)c4ccncc4)cc3C(=O)N([C@H](C)CO)C[C@H]2C)cc1 | 93 | n | n | n | n
O=C(Nc1ccccc1F)N1C[C@H]2[C@@H](c3ccccc31)[C@@H](CO)N2C(=O)C1CCCCC1 | n | n | n | 61 | n
CCCC#Cc1ccc([C@@H]2[C@@H](CO)N(C(=O)C3CC3)[C@H]2C#N)cc1 | n | x | n | 62.6 | n
O=C(C[C@@H]1C=C[C@H](NS(=O)(=O)c2ccc(F)cc2)[C@H](CO)O1)N1CCC(Cc2ccccc2)CC1 | n | x | n | n | n
COc1ccc2c3c(n(C)c2c1)[C@@H](CO)N(CC1CC1)CC31CN(C(=O)Nc2ccc(F)cc2F)C1 | n | x | n | n | x
O=C(N/N=C/c1ccccc1)c1cc(-c2ccc3c(c2)OCO3)n[nH]1 | x | n | -20 | n | n
COCC(=O)N(C)C[C@H]1Oc2cc(C#CCC3CCCC3)ccc2S(=O)(=O)N([C@H](C)CO)C[C@@H]1C | n | x | n | n | n
SMILES | E-selectin induc | miR122 inh | rRNA inh HTS | DENV2 CPE | Cneo AK release
Cc1cc(C(=O)N/N=C/c2cccc(OC(=O)c3cccc(Br)c3)c2)n[nH]1 | n | n | n | n | n
NC(=O)c1ccsc1NC(=O)COC(=O)[C@@H]1CCCN1C(=O)c1cccs1 | x | x | n | 122 | x
C[C@@H]1CCCCO[C@H](CN(C)C(=O)CCCN(C)C)[C@H](C)CN([C@@H](C)CO)C(=O)c2cc(NS(C)(=O)=O)ccc2O1 | n | n | n | n | n
C[C@@H]1CN([C@H](C)CO)C(=O)c2cccc(N(C)C)c2O[C@@H]1CN(C)C(=O)Nc1ccccc1 | n | n | n | n | n
CNC[C@H]1Oc2ccc(NC(C)=O)cc2C(=O)N(C)C[C@@H]1C | x | x | n | x | x
CC=Cc1ccc2n(c1=O)C[C@H]1[C@H](CO)[C@@H](C(=O)NCc3ccccc3F)N(CCC)[C@@H]21 (mixture of isomers) | n | x | n | n | n
Cc1ccc(/C(=N/Nc2ncnc3ccccc23)C(=O)O)cc1 | 51 | n | n | n | n
Cc1ccc(OCCC(=O)OCC(=O)NCc2ccccc2)cc1 | n | n | n | n | x
O=C(C1CC1)N1CC[C@@H]2[C@H]1c1cc(-c3ccc(F)cc3)ccc1N[C@@H]2CO | n | n | n | 121.7 | n
C[C@@H]1CN([C@@H](C)CO)C(=O)Cc2cc(NC(=O)CCN3CCOCC3)ccc2O[C@H]1CN(C)Cc1ccc(-c2ccccc2)cc1 | n | x | n | 32.2 | x
CCOc1ccc(CN(C)CC(=O)NCc2ccccc2Cl)cc1 | n | x | -28 | n | x
O=C(NCc1nc(-c2ccc(C(F)(F)F)cc2)no1)Nc1ccc(F)cc1F | x | n | n | n | n
c1cc(-c2ccc(N3CCOCC3)cc2)n2cnnc2c1 | n | n | n | 24.3 | n
O=C(C[C@@H]1C=C[C@H](NC(=O)Nc2cc(F)ccc2F)[C@@H](CO)O1)NCCCN1CCOCC1 | n | n | n | n | n
O=C(NNc1nc2ccccc2s1)Nc1ccc(F)cc1 | x | n | n | n | x
N#CC(C(=S)Nc1ccccc1)c1nc2ccccc2[nH]1 (stereo not drawn) | n | u | -38 | n | n
O=C(C[C@H]1CC[C@@H](NC(=O)CC2CC2)[C@@H](CO)O1)NCc1ccc(Cl)cc1 | n | x | n | n | n
CC(C)Cc1nnc(NS(=O)(=O)c2ccccc2)s1 | n | n | -17 | n | n
COc1ccc2c3c(n(C)c2c1)[C@@H](CO)N(CC1CCCC1)CC31CCN(C(C)=O)CC1 | n | x | n | n | x
COc1ccccc1S(=O)(=O)N[C@@H]1CC[C@@H](CC(=O)NCc2cc(F)cc(F)c2)O[C@@H]1CO | n | x | n | n | x
COc1ccc(S(=O)(=O)Nc2ccc3c(c2)C(=O)N([C@@H](C)CO)C[C@@H](C)[C@@H](CN(C)S(=O)(=O)c2ccc(Cl)cc2)OCCCC[C@H](C)O3)cc1 | n | n | n | 35.4 | n
Nc1nonc1-n1nnc(C(=O)N/N=C/c2ccccc2Cl)c1CSc1ccccc1 | n | n | -18 | n | n
O=C(NCCN1CCCCC1)Nc1ccc(Br)cc1 | x | n | -32.5 | n | n
CCN(CC)S(=O)(=O)c1cc(NC(=O)Cn2ncc(Cl)c(Cl)c2=O)ccc1C | n | x | -26 | n | x
CCOC(=O)c1ccc2nc(NC(=O)C(C)C)sc2c1 | n | n | n | n | n
Fc1ccc(-n2c(-c3cccs3)nc3nc4ccccc4nc32)cc1 | 35.9 | x | x | x | x
Nc1[nH]c(C(=O)c2ccccc2)c(-c2ccc(Cl)cc2Cl)c1C(=O)c1ccc(Cl)c(Cl)c1 | n | x | n | n | x
CC[C@H]1C/C=C\C[C@H](c2ccc(F)cc2)NC(=O)CCC(=O)N1 | x | x | n | x | x
